This is a sample that favours compounds with a hit; in the whole collection about 1.3% have one here.
Tb hexokinase = T. brucei hexokinase 1 inhibition | recombinant TbHK1, G6PDH-coupled NADH A340 | inhibition, % at 10 µM | 220,000 compounds, 0.11% hits;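 active = inhibition of 50% or more in the single-dose primary screen; inactive = inhibition below 50%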
PfGluPho inh = PfG6PD (Plasmodium falciparum) enzyme inhibition; PfGluPho enzyme, NADPH resazurin-diaphorase fluorescence; inhibition, % at 20 µM; 350,000 compounds, 0.78% hits; AID 504690;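 active = inhibition reaching at least a set limit at 20 µM in the primary screen, cut at about 59% in these data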;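 note: 0% = DMSO wells with substrate and 100% = DMSO wells lacking glucose-6-phosphate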
HKDC1 inhibitor = blocks human hexokinase HKDC1 activity. Q2TB90. recombinant HKDC1, G6PDH/diaphorase resazurin coupled fluorescence. inhibition, % at 20 µM. 340,000 compounds, 0.16% hits. AID 493160;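 active = inhibition above about 35% when tested at 20 µM, limit read from the data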;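 note: plate controls were DMSO wells with enzyme for no effect and DMSO wells lacking enzyme for full effect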
Target sequence (Q2TB90 whole entry, looked up): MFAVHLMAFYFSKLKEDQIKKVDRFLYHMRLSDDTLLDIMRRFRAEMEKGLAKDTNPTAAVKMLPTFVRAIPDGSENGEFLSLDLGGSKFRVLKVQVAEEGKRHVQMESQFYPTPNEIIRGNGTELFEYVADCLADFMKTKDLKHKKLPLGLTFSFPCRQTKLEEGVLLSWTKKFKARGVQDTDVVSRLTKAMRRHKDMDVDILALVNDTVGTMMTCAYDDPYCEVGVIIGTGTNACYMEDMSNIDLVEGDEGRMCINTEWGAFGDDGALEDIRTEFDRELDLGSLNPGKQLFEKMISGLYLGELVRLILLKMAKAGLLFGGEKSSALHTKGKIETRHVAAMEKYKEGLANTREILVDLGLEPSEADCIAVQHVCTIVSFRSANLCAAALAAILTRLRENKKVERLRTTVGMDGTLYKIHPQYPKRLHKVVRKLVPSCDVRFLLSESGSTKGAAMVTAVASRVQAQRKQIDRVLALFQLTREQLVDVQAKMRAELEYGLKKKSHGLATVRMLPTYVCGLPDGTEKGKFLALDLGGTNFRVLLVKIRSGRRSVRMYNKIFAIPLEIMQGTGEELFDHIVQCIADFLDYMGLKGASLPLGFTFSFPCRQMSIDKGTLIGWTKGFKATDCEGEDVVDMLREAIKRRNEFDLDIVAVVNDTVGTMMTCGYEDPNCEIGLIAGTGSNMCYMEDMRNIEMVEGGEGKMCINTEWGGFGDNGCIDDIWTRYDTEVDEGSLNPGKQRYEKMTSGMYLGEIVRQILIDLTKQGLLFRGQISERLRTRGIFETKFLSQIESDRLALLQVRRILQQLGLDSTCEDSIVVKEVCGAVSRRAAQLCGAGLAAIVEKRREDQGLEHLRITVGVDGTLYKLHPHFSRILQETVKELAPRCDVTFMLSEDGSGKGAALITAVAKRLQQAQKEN
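System: Recombinant HKDC1 hexokinase | Amount: HKDC1 at 5 µg/mL | Reagent: Glucose with 1 mM ATP | Doses: Single 20 µM dose | Incubation: Reaction time 90 min, room temperature, protected from light | Signal: Coupled resazurin fluorescence, excitation 525 nm, emission 613 nm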
G6PDH counter = counter-screen for G6PDH assay hits: L. mesenteroides G6PDH inhibition. 200,000 compounds, 0.12% hits. AID 1020. Purified L. mesenteroides G6PDH, diaphorase/resazurin coupled fluorescence, 45 min. inhibition, % at 5 µM; in the data active = inhibition above about 50%
Diaph inh CS = inhibits diaphorase or chemically oxidizes, flagging diaphorase assay artifacts; AID 1217; inhibition, % at 20 µM; 190,000 compounds, 0.69% hits; diaphorase resazurin-to-resorufin fluorescence, NADH, 16 min; bacterial (C. kluyveri) enzyme, not human;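 active = primary screen inhibition at 20 µM above a set limit, cut at about 50% in these data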;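 note: plate controls were DMSO with full reaction for no effect and wells lacking NADH for full effect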
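material = Clostridium kluyveri diaphorase enzyme | amount = 0.14 U/mL diaphorase, enzyme working solution | schedule = incubation 16 min, room temperature | detection = fluorescence of resorufin formed from resazurin, Ex 544/Em 590 nm | benchmarks = positive control minus NADH, DMSO neutral control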
PfG6PD confirm = PfG6PD inhibition, single-dose confirmed; shares compounds with PfGluPho inh; inhibition, % at 20 µM; 2,400 compounds, 34% hits; recombinant PfGluPho, NADPH-diaphorase-resazurin fluorescence;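 active = inhibition of at least 50% at 20 µM in any single replicate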;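 note: 0% = DMSO with substrate and 100% = DMSO lacking glucose-6-phosphate substrate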
Diaphorase 10uM = counter-screen for P. falciparum G6PD inhibitors: diaphorase inhibitors, oxidizers; shares compounds with PfGluPho inh; 820 compounds, 39% hits; inhibition, % at 20 µM; diaphorase-coupled resazurin reduction, fluorescence, NADPH 10 uM;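 active = average inhibition reaching 50% or more with the compound at 20 µM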;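 note: resorufin red fluorescence formed as diaphorase reduces resazurin using NADPH; 0% = DMSO with enzyme and 100% = DMSO without enzyme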
Diaph ctr 30uM = counter-screen for P. falciparum G6PD inhibitors: diaphorase inhibitors, oxidizers; shares compounds with PfGluPho inh; Diaphorase/resazurin coupled assay, resorufin fluorescence, 30 uM NADPH; inhibition, % at 20 µM; 820 compounds, 29% hits; AID 504863;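 active = inhibition averaging 50% or more, tested at 20 µM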;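 note: 0% = DMSO with enzyme and 100% = DMSO wells lacking diaphorase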
Starred values were filed as active, the others as inactive; nt = not tested or not shown; ! = not active in a repeat.

SMILES	Tb hexokinase	PfGluPho inh	HKDC1 inhibitor	G6PDH counter	Diaph inh CS	PfG6PD confirm	others
CCS(=O)(=O)c1cc([N+](=O)[O-])c(Sc2ccccc2NC(C)=O)s1	-20.5	61.9*	8.9	nt	nt	-8.5
Cc1cc(C)c2sc(NC(=O)C3=COCCO3)nc2c1	nt	75.5*	4.4	nt	nt	47.4*	Diaphorase 10uM=30.2;Diaph ctr 30uM=20.7
Cc1nc(SCC(=O)c2ccc(F)cc2)n[nH]1	1.3	62.8*	-4.2	15.9	10.4	-14.6
COC(=O)c1cn(NC(=O)Cn2nc([N+](=O)[O-])c(Br)c2C)c(=O)c2ccccc12	-3.1	-23.6	3.9	5.0	7.6	nt
CS(=O)(=O)c1ccc(Cl)c(NC(=O)C2CCN(S(=O)(=O)c3cccs3)CC2)c1	nt	2.8	-3.5	nt	nt	nt
O=C(Nc1nonc1-c1ccc(F)cc1)c1ccco1	nt	-7.8	-1.8	nt	nt	nt
CN(C)S(=O)(=O)c1cccc(C(=O)Nc2cc(S(=O)(=O)N3CCOCC3)ccc2N2CCCC2)c1	nt	66.2*	-10.6	nt	nt	33.5
Cc1nn(C(=O)c2cccnc2)c(C)c1Sc1ccc(Br)cc1	-0.4	67.0*	-2.9	-0.5	12.0	43.8
O=c1[nH]nc(CNc2ccc(C(F)(F)F)cc2)c2ccccc12	-0.9	29.6	6.8	8.5	9.5	nt
Cc1cccn2c(=O)c3cc(C(=O)NC(C)C)c(=N)n(Cc4ccncc4)c3nc12	-10.1	73.4*	0.1	-30.6	-6.5	21.1
c1ccc(Cn2c(-c3ccco3)nc3nc4ccccc4nc32)cc1	15.8	42.1	13.4	2.2	18.8	nt
O=C(Cc1cccs1)N/N=C\c1ccc([N+](=O)[O-])s1	4.5	27.5	-7.2	2.9	-9.3	nt
O=C(c1cc(Br)c(Br)s1)N1CCN(c2ccccn2)CC1	nt	-7.3	2.2	nt	nt	nt
COc1ccc(-c2ccc(CN3C(C(C)C)C(=O)N(Cc4cn(CC5CCCCC5)nn4)CCS3(=O)=O)cc2)cc1 (centres undefined)	nt	17.2	nt	nt	nt	nt
O=c1[nH]nc(CNc2ccc(O)cc2)c2ccccc12	12.2	59.4*	15.4	8.7	27.9	48.4*	Diaphorase 10uM=1.2;Diaph ctr 30uM=6.3
CCOC(=O)C#CC(CCc1ccccc1)OS(N)(=O)=O (centres undefined)	nt	-6.3	6.1	nt	nt	nt
CCN(CC)c1ccc(N=C2C=CC(=O)C=C2NC(C)=O)cc1	nt	120.6*	10.7	nt	nt	99.4*	Diaphorase 10uM=95.4*;Diaph ctr 30uM=98.2*
Cc1ccc(/C=N/Nc2cc(C)nc(N3CCOCC3)n2)cc1	-63.6	10.9	3.5	nt	nt	nt
CC(=O)Oc1cc2c3c(c1)/C(=C1/SC(=S)NC1=O)C(=O)N3C(C)(C)C=C2C	-1.8	79.8*	6.4	nt	nt	41.3
COc1ccccc1/C=N/NC(=O)CCSc1ccccc1	-10.2	62.7*	0.6	-4.2	0.0	72.3*	Diaphorase 10uM=65.3*;Diaph ctr 30uM=67.0*
CCOc1cc(/C=C\c2nc(O)c([N+](=O)[O-])c(=O)[nH]2)ccc1OC(C)C	nt	1.9	4.6	nt	nt	nt
Cc1c(C(=O)Nc2ccc3c(c2)OCCO3)sc2nc(-c3ccccc3)cn12	2.9	58.2	-2.9	7.0	18.5	nt
O=C(CSc1nc2cc([N+](=O)[O-])ccc2n1-c1ccccc1)NCc1ccc2c(c1)OCO2	-6.0	67.5*	-6.7	-15.1	0.5	-6.0
CC(O)C(=O)N/N=C/c1cccc2ccccc12 (centres undefined)	-20.3	14.3	-11.1	-0.9	1.4	nt
Clc1ccccc1-c1nnc2sc(CCc3ccccc3)nn12	-8.5	60.0*	-0.5	-6.3	0.6	21.5
SMILES	Tb hexokinase	PfGluPho inh	HKDC1 inhibitor	G6PDH counter	Diaph inh CS	PfG6PD confirm	others
Nc1nc(=S)[nH]c2c1C1(CCCC1)Cc1ccccc1-2	-10.6	11.6	10.1	2.4	27.0	nt
CC(C)(CNC(=O)c1ccc(S(=O)(=O)N2CCCC2)cc1)N1CCOCC1	-7.2	-5.0	-2.9	6.5	-13.1	nt
O=C(O)CSCCC(=O)Nc1ccc(F)cc1	-0.2	-11.4	2.5	3.2	17.6	nt
CCn1c(SCC(=O)c2ccc3c(c2)Cc2ccccc2-3)nnc1-c1ccc(N)cc1	-13.6	0.2	-5.7	9.9	-5.4	nt
O=C(O)C(Cc1ccccc1)N1C(=O)C=CC1=O (centres undefined)	nt	90.0*	nt	nt	nt	84.9*	Diaphorase 10uM=18.2;Diaph ctr 30uM=1.9
CCN1CCN(Cc2ccc(NC(=O)c3ccc(C)c(/C=C/c4cnc(Nc5cc(N6CCNCC6)nc(C)n5)cn4)c3)cc2C(F)(F)F)CC1	nt	66.4*!	5.9	nt	nt	31.4
COc1ccc2c(c1OC)C(=O)OC2Nc1nc(-c2cc3ccccc3oc2=O)cs1 (centres undefined)	-25.4	-23.4	8.8	-13.4	7.3	nt
Cc1cc(N/N=C/c2ccccc2)nc(N2CCOCC2)n1	-58.5	8.5	-2.7	nt	nt	nt
COC(=O)c1sc(NC(=O)c2cccc([N+](=O)[O-])c2)c(C(N)=O)c1C	-8.9	27.0	-8.7	-6.0	0.6	nt
Cc1cc2cc(CN(Cc3ccc4c(c3)OCO4)C(=O)c3ccco3)c(=O)[nH]c2cc1C	-5.9	81.6*	3.6	4.7	32.8	38.2
CCOc1ccc(OCCCC(=O)Nc2cc(S(=O)(=O)N3CCOCC3)ccc2N2CCOCC2)cc1	nt	-8.0	-4.1	nt	nt	nt
COc1ccc(/C=C(\C#N)C(=O)Nc2cc(S(=O)(=O)N3CCOCC3)ccc2N2CCCC2)cc1	-33.3	64.4*	-10.4	-1.5	22.2	36.1
COc1ccc(C(=O)Nc2cc(C)c(NC(=O)c3ccccn3)cn2)cc1	nt	66.9*	-1.7	nt	nt	19.2
Cc1ccc(S(=O)(=O)N(C)/C(=N/S(=O)(=O)c2ccccc2)c2ccccc2)cc1	-8.3	82.3*	-10.7	-12.4	9.8	45.9
O=C(CCC(=O)Nc1ccc(F)cc1)N/N=C/c1cccc(Br)c1	nt	112.7*	6.3	nt	nt	75.1*	Diaphorase 10uM=66.1*;Diaph ctr 30uM=59.0*
CCn1ncc2c(OCc3ccc(C#N)cc3)cc(C)nc21	2.0	67.9*	2.2	4.5	14.1	22.3
Cc1cnccc1CN(C)Cc1cn(C)nc1-c1ccc(Oc2ccccc2)cc1	-4.8	22.8	-6.5	9.2	13.4	nt
COc1cccc(NC(=O)CCN2CCOCC2)c1	nt	-0.7	-4.9	nt	nt	nt
CN(C)S(=O)(=O)c1ccc(Cl)c(NC(=O)C2CCN(S(=O)(=O)c3cccs3)CC2)c1	nt	60.5*	1.7	nt	nt	30.7
COc1ccc(NC(=O)CC2C(=O)NCCN2C(=O)c2ccc(Cl)cc2)cc1 (centres undefined)	-4.3	4.3	-1.8	nt	nt	nt
O=C(CSc1nnc(SCc2ccc(Cl)cc2)s1)N/N=C/c1c[nH]c2ccccc12	-22.1	59.6*	13.2	6.2	24.7	32.9
COCCCN=C1NN=C(c2cc(C)n(Cc3ccccc3Cl)c2C)CS1	-8.5	11.1	-2.1	1.8	-1.1	nt

From PubChem
